Results from PMC4094229 (European journal of medicinal chemistry, 2013).

What was measured:
[1] = test system: human breast cancer cell lines (MCF-7 and MDA-MB-231); assay: MTT assay, activity against cancer cells; format: cell-based; details: 72 h, up to 50 μM
In short: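 ATCC cells were used. MCF-7 was grown in DMEM with 10% FBS, insulin, pyruvate and NEAA; MDA-MB-231 in DMEM with 10% FBS, NEAA and L-glutamine. Cells were seeded at 3×10³/well and exposed 72 h to 0, 1, 5, 10, 25, 50 μM, with a DMSO vehicle. MTT (5 mg/mL stock) was added for 2–4 h at 37°C; formazan was dissolved in DMSO and read at A570. Viability = mean OD treated/DMSO control; IC50 from three separate experiments.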

MCF-10A cells = assay: MTT cell viability assay, normal breast MCF-10A; format: cell-based, human
MCF-7 cells [2] = assay: Cell cycle distribution; format: cell-based, human; details: 24 h
MDA-MB-231 cells = assay: Cell cycle distribution; format: cell-based, human; details: 24 h
MCF-7 cells [3] = assay: MTT cell viability assay, MCF-7; format: cell-based; details: Homo sapiens, MCF7, 72 h, read-out: IC50 MCF-7, MTT, 72 h, 1-50 μM

C=C1C(=O)O[C@@H]2CC(C)=C3[C@@H](C[C@H]12)[C@](C)(O)C[C@@H]3O [Compound 10, deacetylinuchinenolide B]
activity against cancer cells [1]: did not show visible activity

CC(=O)O[C@H]1C(=O)[C@@]2(C)[C@H]([C@H](OC(=O)c3ccccc3)[C@]3(O)C[C@H](OC(=O)[C@H](O)[C@@H](NC(=O)c4ccccc4)c4ccccc4)C(C)=C1C3(C)C)[C@]1(OC(C)=O)CO[C@@H]1C[C@@H]2O [Paclitaxel, reference compound]
IC50 (MCF-10A cells; Homo sapiens, MCF-10A, 72 h, read-out: IC50 MCF-10A): 427 ± 55.4 nM

C=C1C(=O)O[C@H]2C[C@H](C)[C@@]34C[C@@]5(C(=O)O[C@H]6C[C@@H](C)[C@@H]7[C@@H](OC(C)=O)C[C@H](O)[C@@]7(C)C[C@@H]65)[C@@H](C(C)=C3C[C@H]12)[C@@H]4O [Compound 1, Lineariifolianoid E]
toxicity to MCF-10A cells (MCF-10A cells; normal breast cell line): low toxicity | effect on cell cycle progression (MCF-7 cells [2]; MCF-7, 0, 1, 2.5 μM): dose-dependent cell cycle arrest in the G2/M phase | cell cycle arrest at 2.5 μM (MCF-7 cells [2]; MCF-7, 2.5 μM): a majority of the MCF-7 cells were arrested in the G2/M phase | effect on cell cycle progression (MDA-MB-231 cells; MDA-MB-231, 0, 1, 2.5 μM): dose-dependent cell cycle arrest in both S and G2/M phase | cell cycle arrest at 2.5 μM (MDA-MB-231 cells; MDA-MB-231, 2.5 μM): significant increase in the number of cells in both S and G2/M phases

COc1cccc2c1C(=O)c1c(O)c3c(c(O)c1C2=O)C[C@@](O)(C(=O)CO)C[C@@H]3O[C@H]1C[C@H](N)[C@H](O)[C@H](C)O1 [Doxorubicin]
IC50 (MCF-7 cells [3]): 700 ± 60 nM

C=C1C(=O)O[C@@H]2CC(C)=C3[C@@H](OC(C)=O)C[C@@](C)(O)[C@@H]3[C@@H](O)[C@H]12 [Compound 7, 6α-hydroxyinuchinenolide B]
activity against cancer cells [1]: did not show visible activity

CC(=O)O[C@H]1C=C(CCO)[C@@H](C)C[C@H]2OC(=O)[C@@H](C)[C@@H]12 [Compound 9, 6β-acetoxysundiversifolide]
activity against cancer cells [1]: did not exhibit any noticeable activity

C[C@@H]1C2=C[C@H]3[C@@H](C[C@@]2(C)CC[C@@H]1O)OC(=O)[C@@H]3C [Compound 15, 3β-hydroxy-11α,13-dihydroalantolactone]
activity against cancer cells [1]: did not exhibit any noticeable activity

C=C1C(=O)O[C@H]2C[C@H](C)[C@H]3[C@@H](O)C[C@@](C)(O)[C@@]34O[C@H]4[C@H]12 [Compound 6, 5α,6α-epoxy-2α,4α-dihydroxy-1β-guai-11(13)-en-12,8α-olide]
activity against cancer cells [1]: did not show visible activity
